Bioassay records: PubChem BioAssay, several laboratories
T cruzi inh = inhibitors of intracellular T. cruzi growth, primary screen, luminescence, NIH3T3 host cells | T. cruzi beta-gal in NIH3T3, 90 h | inhibition, % (no concentration beside the values) | 1.4% of 300,000 active | AID 1885, 2009;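 active = mean inhibition across valid replicates above about 55%, limit read from the data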;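 note: signal also drops with host cell toxicity which is not excluded here; higher percent means less beta-gal luminescence so fewer parasites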
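System: mouse NIH/3T3 fibroblasts infected with β-gal-expressing T. cruzi Tulahuen C4 / Input: NIH/3T3 cells, 5,000 per well / Buffer or medium: Low-serum DMEM with 2% FBS / Probe or stimulus: 5000 reporter trypomastigotes per well / Schedule: ≥90 h infection period, 3 h prior cell attachment / Measured by: GalScreen luminescence, 60 min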
HSF1 inhib = HSF1 inhibitors in luciferase reporter cells, primary screen, cell-based, NIH3T3, luminescence. NIH3T3-HGL HSE-luciferase, MG132-induced, luminescence 8 h; stronger effect = lower value. 0.77% of 300,000 active. activity change, negative = inhibition, % at 7.5 µM (by protocol);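 active = more than half of replicate wells show activity change below -50%, luminescence cut by over half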;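 note: luciferase reports HSF-1 transcriptional activity via heat shock element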
Hsp70 act = Hsp70 transcriptional activators, primary screen, cell-based, HeLa, Hsp70 promoter luciferase, luminescence, 10 µM | 0.04% of 200,000 active | HeLa Hsp70 promoter luciferase reporter; scaled: vehicle 0, proteasome-inhibitor control 100% | activation, % at 10 µM | AID 1203, 2008;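 active = activation above the mean across all tested compounds plus 3 SD, cutoff set per campaign, cut at about 5.5% in these data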
HSF1 activator = HSF-1 activators, primary screen, NIH3T3-HGL cells, MG132 stress, luminescence, single point; NIH3T3-HGL HSF-1 luciferase reporter, 8 h; 100% = twice DMSO control signal; activation, % at 9 µM; 1.7% of 300,000 active; AID 504408, 2011;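 active = mean replicate activation of at least 50% with a set share of replicates each reaching 50%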
L major viab = Leishmania major promastigote growth inhibition, primary screen | Leishmania major promastigotes, resazurin fluorescence viability | inhibition, % at 10 µM | 9% of 200,000 active | AID 1063, 2008; in the data active = inhibition above about 50%;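 note: promastigotes grown with compound for 44 hours at 28 °C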
Numbers stand for hits; . = inactive; / = not tested or not shown. Shown is part of a subset that was picked to be rich in hits.

SMILES	T cruzi inh	HSF1 inhib	Hsp70 act	HSF1 activator	L major viab
CC(C)CC(NC(=O)C(NC(=O)C1CCC(=O)N1C(=O)OCc1ccccc1)C(C)C)C(=O)N1CCCC1C(N)=O (stereo not given)	.	.	/	.	/
CC1=C(C(=O)Nc2ccccc2)C(c2ccc(C)cc2)N=C(Nc2nc3ccccc3o2)N1 (stereo not given)	57	.	.	62	.
CCCCCCCCCC[n+]1cccc2c3ccccc3ccc21	70	.	.	.	100
Cc1ccc(S(=O)(=O)N2CCN(C(=O)COC(=O)c3oc4ccccc4c3C)CC2)cc1	.	.	/	.	/
O=C(NCc1ccccc1)c1nccnc1CO	.	.	/	.	/
COc1ccc(OC)c(C(=O)c2ccc(C(=O)Nc3ccc(NC(C)=O)cc3)cc2)c1	.	.	/	.	/
OCCN1CCN(CC/C=C2/c3ccccc3CSc3ccccc32)CC1	.	.	/	.	/
COC(=O)CN1C(=O)Nc2ccc(Cl)cc2C1c1ccccc1 (stereo not given)	.	.	/	.	/
Cc1cc(C)cc(C(=O)Oc2cc(C)[nH]c(=O)c2[N+](=O)[O-])c1	.	.	/	.	/
O=C(Nc1ccc(Cl)c(Cl)c1)N1CCCCCC1	.	.	/	.	/
Clc1ccc(-c2nc3ccccn3c2CN2CCCCC2)cc1	.	.	.	52	77
O=C(Nc1ncc(Cc2cccc(Cl)c2)s1)c1cccs1	.	.	.	.	84
CNC(=O)c1cccc(NC(=O)c2ccccc2OCc2ccccc2)c1	.	.	/	.	/
CC(C)c1ccc(/C=N/NC(=O)c2nnn(-c3nonc3N)c2CSC2=NCCS2)cc1	.	.	.	.	97
CCS(=O)(=O)N1Cc2ccccc2CC1C(=O)Nc1nc2ccccc2s1 (stereo not given)	.	-61	.	.	67
CCOC(=O)N1CCN(CC(O)COc2ccccc2C(C)CC)CC1 (stereo not given)	.	.	.	.	91
CCCc1cc(=O)[nH]c(SCC(=O)N(CCOC)c2c(N)n(Cc3ccccc3)c(=O)[nH]c2=O)n1	.	.	/	.	/
COc1ccc(COc2ncnc3ccc(Br)cc23)cc1F	.	.	/	.	/
C=CCNC(=O)CSCc1ccc(Br)cc1	.	.	.	.	.
O=C(Nc1cc(C(F)(F)F)ccc1N1CCOCC1)c1cccs1	.	.	.	.	.
Cc1sc(NC(=O)C2CSC3(C)CCC(=O)N23)nc1-c1ccccc1 (stereo not given)	.	.	/	.	/
C/C(=N\NC(=O)c1cc(-c2cccnc2)nc2ccccc12)c1ccccc1O	63	.	.	.	.
Cc1[nH]n(-c2ccccc2)c(=O)c1C(C[N+](=O)[O-])c1ccccc1Cl (stereo not given)	.	.	.	146	.
COc1ccc(N(CC(=O)NC2CCCCC2)C(=O)CCC(=O)Nc2nc(C)cs2)cc1	.	.	/	.	/
O=C(NCCCCc1ccccc1)c1ccccc1Br	.	.	/	.	/
SMILES	T cruzi inh	HSF1 inhib	Hsp70 act	HSF1 activator	L major viab
CN1CCCc2cc(C=O)ccc21	.	.	.	.	.
CN(C)S(=O)(=O)c1ccc(N2CCCC2)c(C(=O)Nc2nc3c(ccc4ccccc43)s2)c1	.	.	.	.	97
Cc1nc2ccc(NS(=O)(=O)c3ccc(F)c(C)c3)cc2[nH]1	.	.	/	.	/
CC[N+]1=C(C)C(C)(C)c2cc(C)ccc21	57.3	.	.	.	.
COc1ccccc1NC(=O)Cn1c(=O)c(N(C)C)c(N)n(C)c1=O	.	-71	.	.	.
COc1ccc(C(=O)Nc2ccc(C)cc2C(=O)c2ccccc2)cc1	.	.	.	.	98.7
CCOc1ccc(NC(=O)CSc2nnnn2C2CCCC2)cc1	.	.	/	.	/
COC(=O)c1c(NC(=O)c2ccccc2[N+](=O)[O-])sc2c1CC(C)(C)NC2(C)C	.	.	.	.	95.9
Cc1sc(NC(=O)c2ccco2)c(CN2CCN(c3ccccn3)CC2)c1C	.	.	.	.	.
O=C(c1ccc2c3c(cccc13)CC2)C1CCCN(Cc2ccncc2)C1 (stereo not given)	.	.	.	.	97
Cc1ccc(-c2csc(NC(=O)CSc3nc4ccccc4o3)n2)cc1	.	.	.	.	81
CCOC(=O)N1CCC(N2Cc3cccc(C(=O)N4CCN(c5cccc(C)c5C)CC4)c3C2=O)CC1	.	.	.	.	62
CC1CCCN(C(=O)c2nn(C)c3c2CS(=O)(=O)c2ccccc2-3)C1 (stereo not given)	.	.	/	.	/
